IDE inh: cellular human IDE inhibition; P14735; HEK cells, FAbetaB cleavage, fluorescence polarization; inhibition, % at 5.59 µM; actives 0.41% (n = 320,000); AID 434962;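 active = percent inhibition above the average of all tested compounds plus 3 SD, set per screening campaign, cut at about 16% in these data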;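 also: IDE supplied by intact live HEK cells; FP after avidin binding of uncleaved biotin substrate so inhibition keeps polarization high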
CR mimetic SO: lowers age-related superoxide in aged yeast cells | S. cerevisiae aged cells, superoxide DHE fluorescence; active compounds read low | superoxide response (% of plate mean), % at 10 µM | actives 0.18% (n = 330,000) | AID 2690;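 active = superoxide response under a set limit, about three screen SD below normal, cut at about 65% in these data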;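 also: yeast aged for seven days with compound at 30 °C before DHE staining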
IDE cell activ: activators of human insulin-degrading enzyme in cells. HEK cells, FAbeta-B cleavage, fluorescence polarization; 0% vehicle, 100% cell-free pure enzyme wells. activation, % at 5.96 µM. actives 0.073% (n = 340,000);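 active = activation above the mean of all tested compounds plus 3 SD, set per screening campaign, cut at about 17% in these data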
HDAC3 inh: inhibitors of human histone deacetylase 3; inhibition, % at 8.3 µM; actives 0.15% (n = 320,000); recombinant HDAC3, fluorogenic peptide/trypsin coupled, fluorescence; O15379; in the data active = inhibition above about 26%, passing the limit was not always enough
Target sequence (O15379 whole entry, looked up): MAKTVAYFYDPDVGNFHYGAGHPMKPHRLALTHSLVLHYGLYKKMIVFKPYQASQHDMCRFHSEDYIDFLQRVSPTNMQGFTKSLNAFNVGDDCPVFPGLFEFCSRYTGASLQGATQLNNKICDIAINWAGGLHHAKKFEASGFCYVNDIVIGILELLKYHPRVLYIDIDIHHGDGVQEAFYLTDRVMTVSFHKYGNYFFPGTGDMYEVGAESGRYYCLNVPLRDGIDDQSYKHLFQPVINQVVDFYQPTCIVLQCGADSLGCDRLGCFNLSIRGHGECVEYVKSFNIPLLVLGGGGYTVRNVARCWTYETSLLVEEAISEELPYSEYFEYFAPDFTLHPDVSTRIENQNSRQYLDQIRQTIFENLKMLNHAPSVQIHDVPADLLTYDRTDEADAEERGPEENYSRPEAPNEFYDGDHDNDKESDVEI
TbMetRS inhib: Trypanosoma brucei MetRS inhibition; purified T. brucei MetRS, ATP depletion, Kinase-Glo luminescence; AID 624268; actives 0.4% (n = 360,000); inhibition, % at 11.9 µM;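 active = inhibition above a per-plate cutoff of the control wells' mean inhibition plus 3 SD, cut at about 5.5% in these data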
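assay system = parasite MetRS enzyme | timing = 15 min preincubation, 2 h reaction, all 25 °C | evaluation = percent inhibition relative to median high and low control wells | medium = HEPES buffer containing pyrophosphatase, BSA, spermine, DTT | compound = single dose, 11.9 µM final nominal, 0.9% final DMSO | detection = Kinase-Glo luminescence, ATP depletion format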
Efflux pump inh: blocks antifungal efflux pumps in multiplex yeast assay. S. cerevisiae Candida pump triplex, Nile Red efflux. actives 0.44% (n = 330,000). inhibition, % at 10 µM. AID 485275;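 active = plate passing quality check with inhibition over a set limit, or well fluorescence over plate mean plus 4 SD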;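 also: Nile Red retained in pooled yeast measured as flow cytometry median fluorescence; higher means more Nile Red kept so more efflux inhibition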
Cmpd fluor yeast: counter-screen for efflux pump inhibitors: compound fluorescence; actives 4% (n = 1,700); S. cerevisiae AD/pABC3, flow cytometry; fluorescence ratio to DMSO, % at 10 µM; shares compounds with Efflux pump inh;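 active = fluorescence ratio to DMSO above its plate's cutoff, the plate mean ratio plus 5 SD, cut at about 210% in these data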;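 also: unstained yeast with no Nile Red so the signal is compound autofluorescence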
CaMdr1 efflux inh: blocks the Candida albicans Mdr1 efflux pump in yeast | shares compounds with Efflux pump inh | S. cerevisiae AD/CaMDR1, Nile Red efflux, flow cytometry | inhibition, % at 10 µM | actives 1% (n = 1,700) | AID 588518; in the data active = inhibition above about 26%;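 also: higher means more Nile Red retained so more efflux inhibition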
Cdr2 pump inh: inhibitors of Candida albicans Cdr2 efflux pump; shares compounds with Efflux pump inh; S. cerevisiae AD/CaCDR2, Nile Red retention, flow cytometry; Nile Red retention ratio vs DMSO, % at 10 µM; actives 4% (n = 1,700); AID 588520; in the data active = Nile Red retention ratio vs DMSO above about 190%;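 also: higher ratio means more blocking of Cdr2 efflux of the dye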
CaCdr1 efflux inh: Candida Cdr1 efflux pump inhibition | shares compounds with Efflux pump inh | S. cerevisiae AD/CaCDR1, Nile Red efflux, flow cytometry | inhibition, % at 10 µM | actives 1% (n = 1,700) | AID 588522;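 active = inhibition above the screen-wide mean plus twice its standard deviation, cut at about 32% in these data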
Large screens that a line does not name were inactive (follow-up assays come after a bar, where shown). Compounds with a hit are over-represented: about 1.4% of the library has one in this group of screens.

COc1ccc(-n2c(N)c(C(=O)Nc3c(C)n(C)n(-c4ccccc4)c3=O)c3nc4ccccc4nc32)cc1	Efflux pump inh 0.8 | Cmpd fluor yeast inactive | CaMdr1 efflux inh inactive | Cdr2 pump inh inactive | CaCdr1 efflux inh inactive
C#CCOCCOCCOCCNc1nc(N2CCN(C(=O)CCCCCCCCCCNC(=O)[C@H]([C@@H](C)CC)n3cc(CCCCN=C(N)N)nn3)CC2)nc(N2CCN(C(=O)CCCCCCCCCCNC(=O)[C@H]([C@@H](C)CC)n3cc(CCCCN=C(N)N)nn3)CC2)n1	HDAC3 inh inconclusive (no result: IDE cell activ, TbMetRS inhib)
COc1cc(NS(=O)(=O)c2cc(NC(C)=O)ccc2OC)c(OC)cc1NC(=O)c1ccccc1	none (no result: IDE inh, CR mimetic SO, HDAC3 inh, Efflux pump inh)
CCC/C(C#Cc1cc(OC)cc(OC)c1)=C1/c2ccccc2C(=O)N1c1ccccc1	none
CCCN1CCN(C(=O)CS(=O)(=O)Cc2nc(-c3cccc(OC)c3)oc2C)CC1	none
CC(=O)c1ccc(NS(=O)(=O)Cc2ccc(Cl)cc2)cc1	Efflux pump inh 0.8 | Cmpd fluor yeast inactive | CaMdr1 efflux inh inactive | Cdr2 pump inh inactive | CaCdr1 efflux inh inactive
CNC(=O)N(O)C1N(c2ccccc2)C(=S)SC1(C)C (stereo unspecified)	Efflux pump inh 8.0 | Cmpd fluor yeast inactive | CaMdr1 efflux inh inactive | Cdr2 pump inh inactive | CaCdr1 efflux inh inactive
O=C(NCCN1CCC(n2c(=O)[nH]c3ccccc32)CC1)c1cccnc1Cl	none (no result: IDE inh, CR mimetic SO, IDE cell activ, HDAC3 inh, Efflux pump inh)
Cc1ccc(C(=O)NCC(=O)OCc2csc(-c3ccccc3)n2)cc1	Efflux pump inh 6.8 | Cmpd fluor yeast inactive | CaMdr1 efflux inh inactive | Cdr2 pump inh inactive | CaCdr1 efflux inh inactive
COc1ccc(-c2ccc(-c3noc(-c4ccccc4OC)n3)c(OC)n2)cc1	Efflux pump inh 0.5 | Cmpd fluor yeast inactive | CaMdr1 efflux inh inactive | Cdr2 pump inh inactive | CaCdr1 efflux inh inactive
Cc1ccc(O)c(C(=O)CC(=O)c2ccccc2Cl)c1	Efflux pump inh 0.6 | Cmpd fluor yeast inactive | CaMdr1 efflux inh inactive | Cdr2 pump inh inactive | CaCdr1 efflux inh inactive
O=C(CSc1n[nH]c(=O)n1Cc1ccco1)Nc1ccccc1	none (no result: IDE cell activ)
COc1ccc(C(=O)CSc2nnc(CNc3ccc(C)cc3C)n2Cc2ccco2)cc1	Efflux pump inh 1.1 (no result: HDAC3 inh) | Cmpd fluor yeast inactive | CaMdr1 efflux inh inactive | Cdr2 pump inh inactive | CaCdr1 efflux inh inactive
C=CCc1ccccc1OCC(=O)N/N=C/c1ccc(OC(C)=O)cc1OC(C)=O	none
O=C(COc1ccc(F)cc1Cl)Nc1ccc(S(=O)(=O)Nc2nccs2)cc1	none
CCC(C)NC(=O)c1cc2c(=O)n3cccc(C)c3nc2s1 (stereo unspecified)	none
Cc1csc(-c2nc3ccccc3n2C(C)c2nc3ccccc3[nH]2)c1 (stereo unspecified)	none (no result: IDE inh, CR mimetic SO, IDE cell activ, HDAC3 inh, Efflux pump inh)
O=C(O)C1C(c2ccccc2)=C1c1ccc(Br)cc1 (stereo unspecified)	none (no result: IDE inh, CR mimetic SO, IDE cell activ, HDAC3 inh, Efflux pump inh)
Cc1cc(C)c(NC(=O)CSc2nnc(-c3ccncc3)n2Cc2ccco2)c(Cl)c1	Efflux pump inh 1.3 | Cmpd fluor yeast inactive | CaMdr1 efflux inh inactive | Cdr2 pump inh inactive | CaCdr1 efflux inh inactive
N#Cc1ccc(OCC(O)CN2CCC(C(O)(c3ccccc3)c3ccccc3)CC2)cc1 (stereo unspecified)	none
COc1ccc(OC)c2sc(N3CCCCC3)nc12	Efflux pump inh 1.1 | Cmpd fluor yeast inactive | CaMdr1 efflux inh inactive | Cdr2 pump inh inactive | CaCdr1 efflux inh inactive
O=C(COC(=O)CCCNC(=O)c1ccc(Cl)cc1)Nc1ccc(Br)cc1	none
O=C1/C(=C\c2ccco2)CCC/C1=C\c1ccco1	Efflux pump inh 60.2 | Cmpd fluor yeast inactive | CaMdr1 efflux inh inactive | Cdr2 pump inh inactive | CaCdr1 efflux inh inactive
O=C(N/N=C/c1cc(Br)cc(Br)c1O)c1cccc(N2CCCC2=O)c1	none

Screens from PubChem.
